Experimental data taken from ChEMBL document CHEMBL1122142, “Synthesis and antiinflammatory activity of hexahydrothiopyrano[4,3-c]pyrazoles and related analogues” (J Med Chem, 1982).

Experiments:
Cavia porcellus [1] = assay: Tested in delayed hypersensitivity skin reaction (DHSR) after subcutaneous administration, activity reported as percent inhibition of erythema/induration of lesion; 7/17; type: functional
Outline: (§1)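 Male Hartley guinea pigs were sensitized with Mycobacterium tuberculosis in Freund's incomplete adjuvant, injected into each hind footpad and subcutaneously at the neck. After 3 weeks, 1.2 μg PPD was given intradermally. Compound in sesame oil was given sc, 3 animals per group, 30 min before and 5 h after PPD; screening dose 50 mg/kg.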

Mus musculus [2] = assay: Inhibition of Mouse active Arthus (MAA) reaction activity was determined for an ip dose of 150 mg/kg in mouse; 21-30%; type: functional; conditions: route intraperitoneal
Mus musculus [3] = assay: Inhibition of Mouse active Arthus (MAA) reaction activity was determined for peroral dose of 150 mg/kg in mouse; 21-30%; type: functional; conditions: route oral
Cavia porcellus [4] = assay: The compound was evaluated for the delayed hypersensitivity skin reaction (DHSR) activity after subcutaneous administration; 14/36
Cavia porcellus [5] = assay: Tested in delayed hypersensitivity skin reaction (DHSR) after subcutaneous administration, activity reported as percent inhibition of erythema/induration of lesion; 8/21; type: functional; outline: as §1
Mus musculus [6] = assay: Inhibition of Mouse Active Arthus reaction following 150 mg/Kg i.p.; 41-60% inhibition.; type: functional; conditions: for inhibition in vivo at 150 mg/kg: Mus musculus, ip
Mus musculus [7] = assay: Mouse active Arthus (MAA) reaction activity was determined for an ip dose of 150 mg/kg in mouse; 31-40%; type: functional; conditions: route intraperitoneal
Cavia porcellus [8] = assay: The compound was evaluated for the delayed hypersensitivity skin reaction (DHSR) activity after subcutaneous administration; 12/21
Cavia porcellus [9] = assay: The compound was evaluated for the delayed hypersensitivity skin reaction (DHSR) activity after subcutaneous administration; 1/0
Cavia porcellus [10] = assay: Tested in delayed hypersensitivity skin reaction (DHSR) after subcutaneous administration, activity reported as percent inhibition of erythema/induration of lesion; 15/7; type: functional
Mus musculus [11] = assay: The compound was evaluated for the mouse active Arthus (MAA) reaction activity for peroral screening dose of 150 mg/kg in mouse; type: functional; conditions: route oral
Cavia porcellus [12] = assay: Tested in delayed hypersensitivity skin reaction (DHSR) after subcutaneous administration, activity reported as percent inhibition of erythema/induration of lesion; 3/4; type: functional; outline: as §1
Cavia porcellus [13] = assay: Tested in delayed hypersensitivity skin reaction (DHSR) after subcutaneous administration, activity reported as percent inhibition of erythema/induration of lesion; 4/22; type: functional; outline: as §1
Cavia porcellus [14] = assay: Tested in delayed hypersensitivity skin reaction (DHSR) after subcutaneous administration, activity reported as percent inhibition of erythema/induration of lesion; 13/4; type: functional
Mus musculus [15] = assay: The compound was evaluated for the mouse active Arthus (MAA) reaction activity expressed as inhibitory dose after oral administration; type: functional; conditions: read-out: ID50 (the source's name)
Outline: (§2)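 CD-1 mice were sensitized ip with a 1:1 Freund's complete adjuvant emulsion containing BSA in saline, 5 weeks before challenge. Compound was suspended in 1% Na CMC in pyrogen-free saline and given as one ip or oral dose 1 h before skin challenge with BSA. Screening doses were 150 mg/kg ip and 300 mg/kg po, with some at 75 or 50 mg/kg ip. Lesions were excised 3.5 h after challenge and weighed against controls.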

Cavia porcellus [16] = assay: Tested in delayed hypersensitivity skin reaction (DHSR) after subcutaneous administration, activity reported as percent inhibition of erythema/induration of lesion; 9/24; type: functional; outline: as §1
Mus musculus [17] = assay: The compound was evaluated for the mouse active Arthus (MAA) reaction activity for an ip dose of 150 mg/kg in mouse; type: functional; conditions: route intraperitoneal; outline: as §2
Cavia porcellus [18] = assay: Tested in delayed hypersensitivity skin reaction (DHSR) after subcutaneous administration, activity reported as percent inhibition of erythema/induration of lesion; 8/11; type: functional; outline: as §1
Cavia porcellus [19] = assay: Tested in delayed hypersensitivity skin reaction (DHSR) after subcutaneous administration, activity reported as percent inhibition of erythema/induration of lesion; 14/34; type: functional
Mus musculus [20] = assay: The compound was evaluated for the mouse active Arthus (MAA) reaction activity expressed as inhibitory dose after ip administration; type: functional; conditions: read-out: ID50 (the source's name); outline: as §2
[21] = Therapeutic ratio was determined for peroral administration; conditions: po; read-out: TR
Mus musculus [22] = assay: Mouse active Arthus (MAA) reaction was determined value for oral administration
Cavia porcellus [23] = assay: Tested in delayed hypersensitivity skin reaction (DHSR) after subcutaneous administration, activity reported as percent inhibition of erythema/induration of lesion; 21/6; type: functional

CCCN1N=C2/C(=C/c3ccccc3C)CS(=O)(=O)CC2C1c1ccccc1C (stereo not given)
Activity (Cavia porcellus [1]): 7 | inhibition in vivo at 150 mg/kg (Mus musculus [2]): 21%

CCCN1N=C2/C(=C/c3ccc(Cl)cc3)CSCC2C1c1ccc(Cl)cc1 (stereo not given)
inhibition in vivo at 150 mg/kg (Mus musculus [2]): 21% | inhibition in vivo at 150 mg/kg (Mus musculus [3]): 21% | Activity (Cavia porcellus [4]): 14

CC(=O)N1N=C2/C(=C/c3ccccc3)CS(=O)(=O)CC2C1c1ccccc1 (stereo not given)
Activity (Cavia porcellus [5]): 8 | inhibition in vivo at 150 mg/kg (Mus musculus [6]): 41%

CCCN1N=C2/C(=C/c3cccc(C(F)(F)F)c3)CSCC2C1c1cccc(C(F)(F)F)c1 (stereo not given)
inhibition in vivo at 150 mg/kg (Mus musculus [7]): 31% | Activity (Cavia porcellus [8]): 12

CCCN1N=C2/C(=C/c3ccccc3)CSCC2C1c1ccccc1 (stereo not given)
inhibition in vivo at 150 mg/kg (Mus musculus [2]): 21% | Activity (Cavia porcellus [9]): 1

Cc1ccc(/C=C2\CS(=O)(=O)CC3C2=NN(CC2CC2)C3c2ccc(C)cc2)cc1 (stereo not given)
Activity (Cavia porcellus [10]): 15 | inhibition in vivo at 150 mg/kg (Mus musculus [11]): < 20%

O=S1(=O)C/C(=C\c2ccccc2)C2=NNC(c3ccccc3)C2C1 (stereo not given)
Activity (Cavia porcellus [12]): 3 | inhibition in vivo at 150 mg/kg (Mus musculus [6]): 41%

CC(C)N1N=C2/C(=C/c3cccc(C(F)(F)F)c3)CS(=O)(=O)CC2C1c1cccc(C(F)(F)F)c1 (stereo not given)
Activity (Cavia porcellus [13]): 4 | inhibition in vivo at 150 mg/kg (Mus musculus [7]): 31%

CC(C)(C)c1ccc(/C=C2\CS(=O)(=O)CC3C2=NN(CCc2ccccc2)C3c2ccc(C(C)(C)C)cc2)cc1 (stereo not given)
Activity (Cavia porcellus [14]): 13 | ED50 (Mus musculus [15]): > 600 mg/kg

CC(=O)N1N=C2/C(=C/c3cccnc3)CSCC2C1c1cccnc1 (stereo not given)
Activity (Cavia porcellus [16]): 9 | inhibition in vivo at 150 mg/kg (Mus musculus [17]): < 20%

CCCN1N=C2/C(=C/c3cccc(C(F)(F)F)c3)CS(=O)(=O)CC2C1c1cccc(C(F)(F)F)c1 (stereo not given)
Activity (Cavia porcellus [18]): 8 | inhibition in vivo at 150 mg/kg (Mus musculus [6]): 41%

COc1ccc(/C=C2\CSCC3C2=NN(CCCN2CCN(C)CC2)C3c2ccc(OC)cc2)cc1.O=C(O)/C=C\C(=O)O (stereo not given)
Activity (Cavia porcellus [19]): 14 | ED50 (Mus musculus [20]): 60 mg/kg | inhibition in vivo at 150 mg/kg (Mus musculus [17]): > 60%

CC(C)Cc1ccc(C(C)C(=O)O)cc1 (stereo not given) [IBUPROFEN]
selectivity ratio [21]: 3.4 | ID50 (Mus musculus [22]): 494 mg/kg

CN1CCN(CCCN2N=C3/C(=C/c4ccccc4)CSCC3C2c2ccccc2)CC1.O=C(O)/C=C\C(=O)O (stereo not given)
Inhibition (Cavia porcellus [23]): 21% | Inhibition (Mus musculus [6]): 41%
